# Activity calls are given as the source filed them. The calls are words filed in the database; no cut-off is given here.
# Assays:
# Candida parapsilosis [1] = test: Antifungal activity against Candida parapsilosis ATCC 22019 at 16.5 uM after 48 hrs by CLSI method; type: functional, organism-based
# Outline: (§1)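 Yeast suspensions made from 3-5 colonies off 24-72 h SD agar plates in saline. They were diluted by OD630 standard curve in RPMI 1640 (0.2% dextrose, 0.03% glutamine, 0.165 M MOPS, pH 7.0) to 1.5 × 10³ CFU/ml. Twofold dilutions (11 concentrations, 20% DMSO-saline) run in duplicate. OD530 read before and after 35°C, 48 h. Line values are top test concentrations; no-growth endpoints give MIC/MFC.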
# Trichophyton rubrum [2] = test: Antifungal activity against Trichophyton rubrum ATCC MYA-4438 by CLSI method; type: functional, organism-based
# Outline: (§2)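 Growth scraped from 1- to 6-week-old potato dextrose slants and filtered through Miracloth. Diluted in 5% Alamar blue-RPMI 1640 (MOPS pH 7.0) to 2.7 × 10⁴ CFU/ml. Eleven twofold dilutions in duplicate. Fluorescence at 544 nm excitation/590 nm emission read before and after 35°C, 5 days. IC50 fitted from percent growth. MIC taken as no detectable growth; MFC from clear or blue wells plated on PD agar.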
# [3] = system: Trichophyton mentagrophytes; test: Antifungal activity against Trichophyton mentagrophytes ATCC 9533 by CLSI method; type: functional, organism-based; outline: as §2
# [4] = system: Trichophyton mentagrophytes; test: Antifungal activity against Trichophyton mentagrophytes ATCC MYA-4439 by CLSI method; type: functional, organism-based; outline: as §2
# Cryptococcus neoformans [5] = test: Antifungal activity against Cryptococcus neoformans ATCC 66031 after 72 hrs by CLSI method; type: functional, organism-based; conditions: ATCC 66031, 72 h
# Outline: (§3)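 SD broth replaced RPMI because growth in RPMI was poor; other CLSI conditions were kept. Inoculum was 1.5 × 10³ CFU/ml from colonies on SD agar, checked by plating. Twofold serial dilutions (11 concentrations) in 20% DMSO-saline were tested in duplicate. OD530 was read before and after incubation at 35°C for 72 h. Percent growth gave IC50; the MIC is the lowest concentration with no detectable growth.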
# Cryptococcus neoformans [6] = test: Antifungal activity against Cryptococcus neoformans ATCC 90113 after 72 hrs by CLSI method; type: functional, organism-based; conditions: ATCC 90113, 72 h; outline: as §3
# Candida tropicalis = test: Antifungal activity against Candida tropicalis ATCC 750 after 48 hrs by CLSI method; type: functional, organism-based; conditions: ATCC 750, 48 h; outline: as §1
# Candida parapsilosis [7] = test: Antifungal activity against Candida parapsilosis ATCC 22019 after 48 hrs by CLSI method; type: functional, organism-based; conditions: Lodderomyces parapsilosis, ATCC 22019, 48 h; outline: as §1
# Pichia kudriavzevii = test: Antifungal activity against Candida krusei ATCC 6258 after 48 hrs by CLSI method; type: functional, organism-based; conditions: ATCC 6258, 48 h
# Outline: (§4)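 Candida inocula came from 24–72-h SD agar colonies suspended in saline. They were diluted by OD630 standard curve into RPMI 1640 (0.2% dextrose, 0.03% glutamine, 0.165 M MOPS, pH 7.0) to 1.5 × 10³ CFU/ml. Compounds were run as 11 twofold dilutions in 20% DMSO-saline, in duplicate, at 35°C for 48 h, with OD530 read before and after. Percent growth at the top concentration, IC50, MIC, and MFC (SD agar plating) were derived.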
# Nakaseomyces glabratus = test: Antifungal activity against Candida glabrata ATCC 90030 after 48 hrs by CLSI methodCandida glabrata; type: functional, organism-based; conditions: ATCC 90030, 48 h; outline: as §4
# Candida albicans [8] = test: Antifungal activity against Fluconazole resistant Candida albicans clinical isolate 17 after 48 hrs by CLSI method; type: functional, organism-based
# Outline: (§5)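 CLSI broth microdilution. Colonies from 24–72 h SD agar suspended in saline and sized by OD630 standard curve. Inoculum 1.5 × 10³ CFU/ml (final) in RPMI 1640 (0.2% dextrose, 0.03% glutamine, 0.165 M MOPS, pH 7.0). Twofold dilutions (11 levels) from 20% DMSO-saline, in duplicate. 35°C for 48 h, OD530 read before and after. IC50 fitted from % growth. MIC: no detectable growth. MFC: subculture onto SD agar.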
# Aspergillus fumigatus [9] = test: Antifungal activity against Aspergillus fumigatus ATCC 204305 at 16.5 uM after 48 hrs by CLSI method; type: functional, organism-based
# Candida albicans [10] = test: Antifungal activity against Fluconazole resistant Candida albicans clinical isolate 1 after 48 hrs by CLSI method; type: functional, organism-based; outline: as §5
# Aspergillus fumigatus [11] = test: Antifungal activity against Aspergillus fumigatus ATCC 90906 at 16.5 uM after 48 hrs by CLSI method; type: functional, organism-based
# Aspergillus flavus = test: Antifungal activity against Aspergillus flavus ATCC 204304 at 16.5 uM after 48 hrs by CLSI method; type: functional, organism-based
# Candida albicans [12] = test: Antifungal activity against Candida albicans ATCC 200955 after 48 hrs by CLSI method; type: functional, organism-based; conditions: ATCC 200955, 48 h; outline: as §5
# Aspergillus niger = test: Antifungal activity against Aspergillus niger ATCC 16404 at 16.5 uM after 48 hrs by CLSI method; type: functional, organism-based
# Candida albicans [13] = test: Antifungal activity against Candida albicans ATCC 90028 after 48 hrs by CLSI method; type: functional, organism-based; conditions: ATCC 90028, 48 h; outline: as §5
# [14] = system: Trichophyton mentagrophytes; test: Antifungal activity against Trichophyton mentagrophytes ATCC MYA-4439 at 16.5 uM after 5 days by CLSI method; type: functional, organism-based
# Candida albicans [15] = test: Antifungal activity against Candida albicans ATCC 32354 after 48 hrs by CLSI method; type: functional, organism-based; conditions: ATCC 32354, 48 h; outline: as §5
# [16] = system: Trichophyton mentagrophytes; test: Antifungal activity against Trichophyton mentagrophytes ATCC 9533 at 16.5 uM after 5 days by CLSI method; type: functional, organism-based
# Trichophyton rubrum [17] = test: Antifungal activity against Trichophyton rubrum ATCC MYA-4438 at 16.5 uM after 5 days by CLSI method; type: functional, organism-based
# Trichophyton rubrum [18] = test: Antifungal activity against Trichophyton rubrum ATCC 10218 at 16.5 uM after 5 days by CLSI method; type: functional, organism-based
# Candida albicans [19] = test: Antifungal activity against Candida albicans ATCC 14053 after 48 hrs by CLSI method; type: functional, organism-based; conditions: ATCC 14053, 48 h; outline: as §5
# Candida albicans [20] = test: Antifungal activity against Candida albicans ATCC 60193 after 48 hrs by CLSI method; type: functional, organism-based; conditions: ATCC 60193, 48 h; outline: as §5
# Aspergillus fumigatus [21] = test: Antifungal activity against Aspergillus fumigatus ATCC 90906 after 48 h by CLSI method; conditions: ATCC 90906, 48 h
smiles,measurement,setting,value
CC[C@H](C)C[C@H](C)CCCCCCCCC(=O)N[C@H]1C[C@@H](O)[C@@H](NCCN)NC(=O)[C@@H]2[C@@H](O)CCN2C(=O)[C@H]([C@H](O)CCN)NC(=O)[C@H]([C@H](O)[C@@H](O)c2ccc(O)cc2)NC(=O)[C@@H]2C[C@@H](O)CN2C(=O)[C@H]([C@@H](C)O)NC1=O [CASPOFUNGIN],Activity,Candida parapsilosis [1],inactive
same,IC50,Trichophyton rubrum [2],0.06 µM
same,MIC,Trichophyton rubrum [2],0.1 µM
same,IC50,[3],0.3 µM
same,IC50,[4],0.2 µM
same,IC50,Cryptococcus neoformans [5],0.1 µM
same,MFC,Cryptococcus neoformans [5],1 µM
same,MIC,Cryptococcus neoformans [5],0.5 µM
same,IC50,Cryptococcus neoformans [6],0.4 µM
same,MFC,Cryptococcus neoformans [6],2.1 µM
same,MIC,Cryptococcus neoformans [6],1 µM
same,IC50,Candida tropicalis,0.06 µM
same,MFC,Candida tropicalis,0.26 µM
same,MIC,Candida tropicalis,0.1 µM
same,IC50,Candida parapsilosis [7],0.2 µM
same,MIC,Candida parapsilosis [7],0.5 µM
same,IC50,Pichia kudriavzevii,0.1 µM
same,MFC,Pichia kudriavzevii,1 µM
same,MIC,Pichia kudriavzevii,0.4 µM
same,IC50,Nakaseomyces glabratus,0.05 µM
same,MFC,Nakaseomyces glabratus,0.26 µM
same,MIC,Nakaseomyces glabratus,0.13 µM
same,IC50,Candida albicans [8],0.04 µM
same,MFC,Candida albicans [8],0.26 µM
same,MIC,Candida albicans [8],0.13 µM
same,Activity,Aspergillus fumigatus [9],inactive
same,IC50,Candida albicans [10],0.05 µM
same,MFC,Candida albicans [10],0.26 µM
same,MIC,Candida albicans [10],0.1 µM
same,Activity,Aspergillus fumigatus [11],inactive
same,Activity,Aspergillus flavus,inactive
same,IC50,Candida albicans [12],0.05 µM
same,MFC,Candida albicans [12],0.13 µM
same,MIC,Candida albicans [12],0.13 µM
same,Activity,Aspergillus niger,inactive
same,IC50,Candida albicans [13],0.06 µM
same,MFC,Candida albicans [13],0.26 µM
same,MIC,Candida albicans [13],0.19 µM
same,Activity,[14],inactive
same,IC50,Candida albicans [15],0.07 µM
same,MFC,Candida albicans [15],1.03 µM
same,MIC,Candida albicans [15],0.13 µM
same,Activity,[16],inactive
same,Activity,Trichophyton rubrum [17],inactive
same,Activity,Trichophyton rubrum [18],inactive
same,IC50,Candida albicans [19],0.05 µM
same,MFC,Candida albicans [19],0.26 µM
same,MIC,Candida albicans [19],0.1 µM
same,IC50,Candida albicans [20],0.03 µM
same,MFC,Candida albicans [20],0.52 µM
same,MIC,Candida albicans [20],0.1 µM
same,IC50,Aspergillus fumigatus [21],0.2 µM
same,MIC,Aspergillus fumigatus [21],16.5 µM
